{
  "source": "ChEMBL document CHEMBL1146297",
  "about": "“Synthesis of 2'-paclitaxel methyl 2-glucopyranosyl succinate for specific targeted delivery to cancer cells” (Bioorg Med Chem Lett, 2007)",
  "key": {"[1]": {"system": "MCF7", "assay": "Cytotoxicity against human MCF7 cells at 25 ng/mL", "assay_type": "functional"}, "[2]": {"system": "NCI-H226", "assay": "Cytotoxicity against human NCI-H226 cells", "assay_type": "functional, cell-based"}, "[3]": {"assay": "Solubility in water", "assay_type": "physicochemical"}, "[4]": {"system": "A498", "assay": "Cytotoxicity against human A498 cells", "assay_type": "functional, cell-based"}, "[5]": {"assay": "Cytotoxicity against human TW01 cells", "assay_type": "functional, cell-based"}, "[6]": {"system": "HCT-116", "assay": "Cytotoxicity against human HCT116 cells", "assay_type": "functional, cell-based"}, "[7]": {"system": "MCF7", "assay": "Cytotoxicity against human MCF7 cells", "assay_type": "functional, cell-based", "how_it_was_run": "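Human MCF-7 breast cancer cells were tested in a panel of eight cancer lines plus RPTEC normal renal epithelial cells, with growth inhibition measured across a concentration range. IC50 is the concentration giving 50% inhibition, taken as the mean of at least three independent experiments with SD under 10%.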"}, "[8]": {"assay": "Cytotoxicity against human Hep3B cells", "assay_type": "functional, cell-based, Hep 3B2"}, "[9]": {"system": "MKN-45", "assay": "Cytotoxicity against human MKN45 cells", "assay_type": "functional, cell-based"}, "[10]": {"assay": "Cytotoxicity against human MES-SA cells", "assay_type": "functional, cell-based"}, "[11]": {"system": "RPTEC", "assay": "Cytotoxicity against human RPTEC cells", "assay_type": "cell-based"}, "[12]": {"system": "RPTEC", "assay": "Selectivity index, IC50 for MCF7 cells to human RPTEC cells", "assay_type": "functional", "how_it_was_run": "(§1)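 Selectivity index is the IC50 in the cancer line (MCF-7 or NPC-TW01) divided by the IC50 in normal RPTEC cells. Each IC50 is the mean of at least three independent experiments.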"}, "[13]": {"system": "RPTEC", "assay": "Selectivity index, IC50 for TW01 cells to human RPTEC cells", "assay_type": "functional", "how_it_was_run": "as §1"}, "[14]": {"assay": "Stability in human serum for 4 hrs", "assay_type": "ADME, cell-free", "details": "read-out: Stability", "how_it_was_run": "(§2)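 Compound incubated in human serum at 4 µg/mL serum and 37 °C. It was then extracted with dichloromethane, and the remaining intact material was quantified by reverse-phase HPLC on a C18 column. Sampling ran up to 96 h, and stability is expressed as percent remaining.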"}, "[15]": {"assay": "Half life in human serum", "assay_type": "ADME, cell-free", "how_it_was_run": "as §2"}},
  "data": [
    {"smiles": "CC(=O)O[C@H]1C(=O)[C@@]2(C)[C@H]([C@H](OC(=O)c3ccccc3)[C@]3(O)C[C@H](OC(=O)[C@H](OC(=O)CCC(=O)O)[C@@H](NC(=O)c4ccccc4)c4ccccc4)C(C)=C1C3(C)C)[C@]1(OC(C)=O)CO[C@@H]1C[C@@H]2O", "values": [
      {"measurement": "Activity", "setting": "[1]", "value": 50, "unit": "%"}
    ]},
    {"smiles": "CC(=O)O[C@H]1C(=O)[C@@]2(C)[C@H]([C@H](OC(=O)c3ccccc3)[C@]3(O)C[C@H](OC(=O)[C@H](O)[C@@H](NC(=O)c4ccccc4)c4ccccc4)C(C)=C1C3(C)C)[C@]1(OC(C)=O)CO[C@@H]1C[C@@H]2O", "note": "[PACLITAXEL]", "values": [
      {"measurement": "IC50", "setting": "[2]", "value": 6.8, "unit": "nM"},
      {"measurement": "solubility", "setting": "[3]", "value": "< 4", "unit": "µg/mL"},
      {"measurement": "IC50", "setting": "[4]", "value": 61, "unit": "nM"},
      {"measurement": "IC50", "setting": "[5]", "value": 0.3, "unit": "nM"},
      {"measurement": "IC50", "setting": "[6]", "value": 0.6, "unit": "nM"},
      {"measurement": "IC50", "setting": "[7]", "value": 0.5, "unit": "nM"},
      {"measurement": "IC50", "setting": "[8]", "value": 5.4, "unit": "nM"},
      {"measurement": "IC50", "setting": "[9]", "value": 0.5, "unit": "nM"},
      {"measurement": "IC50", "setting": "[10]", "value": 0.5, "unit": "nM"},
      {"measurement": "IC50", "setting": "[11]", "value": 0.9, "unit": "nM"},
      {"measurement": "Ratio IC50", "setting": "[12]", "value": 0.56},
      {"measurement": "Ratio IC50", "setting": "[13]", "value": 0.33}
    ]},
    {"smiles": "CO[C@H]1O[C@H](CO)[C@@H](O)[C@@H](O)[C@H]1OC(=O)CCC(=O)O[C@@H](C(=O)O[C@H]1C[C@@]2(O)[C@@H](OC(=O)c3ccccc3)[C@@H]3[C@]4(OC(C)=O)CO[C@@H]4C[C@H](O)[C@@]3(C)C(=O)[C@H](OC(C)=O)C(=C1C)C2(C)C)[C@@H](NC(=O)c1ccccc1)c1ccccc1", "values": [
      {"measurement": "IC50", "setting": "[2]", "value": 114, "unit": "nM"},
      {"measurement": "solubility", "setting": "[3]", "value": 350, "unit": "µg/mL"},
      {"measurement": "remaining at 4 h", "setting": "[14]", "value": 85, "unit": "%"},
      {"measurement": "half-life", "setting": "[15]", "value": 66, "unit": "h"},
      {"measurement": "IC50", "setting": "[4]", "value": 258, "unit": "nM"},
      {"measurement": "IC50", "setting": "[5]", "value": 7.2, "unit": "nM"},
      {"measurement": "IC50", "setting": "[6]", "value": 25.6, "unit": "nM"},
      {"measurement": "IC50", "setting": "[7]", "value": 0.7, "unit": "nM"},
      {"measurement": "IC50", "setting": "[8]", "value": 60.3, "unit": "nM"},
      {"measurement": "IC50", "setting": "[9]", "value": 14.1, "unit": "nM"},
      {"measurement": "IC50", "setting": "[10]", "value": 9.1, "unit": "nM"},
      {"measurement": "IC50", "setting": "[11]", "value": 1580, "unit": "nM"},
      {"measurement": "Ratio IC50", "setting": "[12]", "value": 0.0004},
      {"measurement": "Ratio IC50", "setting": "[13]", "value": 0.0046}
    ]}
  ]
}
